# Laboratory results reported in ChEMBL document CHEMBL1133468, “New diarylmethylpiperazines as potent and selective nonpeptidic delta opioid receptor agonists with increased In vitro metabolic stability” (J Med Chem, 2000).
# Tested on: not listed separately
# Assay: Metabolic stability at a concentration of 100 uM in rat liver microsomes after 1 hr incubation
# Assay type: ADME
# Summary of the method: (§1)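 Substrate at 10 or 100 µM final (1% DMSO) with rat liver microsomes (0.4 mg/mL protein), 1 mM NADPH, 100 mM phosphate pH 7.4, 37 °C with gentle shaking, in duplicate. Reaction started by NADPH and stopped at 0 and 60 min with ice-cold acetonitrile. After centrifugation, supernatant analysed by LC-MS for % parent remaining. Controls omitted microsomes or NADPH.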
row,SMILES,"remaining at 1 h, 100 µM"
1,CCN(CC)C(=O)c1ccc(C(c2ccccc2)N2CCNCC2)cc1 (stereo not drawn),89%
2,C=CCN1C[C@H](C)N([C@H](c2ccc(C(=O)N(CC)CC)cc2)c2cccc(O)c2)C[C@H]1C,59%
3,CCN(CC)C(=O)c1ccc(C(c2cccc3c2OC(C)(C)C3)N2CCNCC2)cc1 (stereo not drawn),93%
4,CCN(CC)C(=O)c1ccc(C(c2cccc3cccnc23)N2CCNCC2)cc1 (stereo not drawn),83%

# Tested on: not listed separately
# Assay: Emax value was determined
# Summary of the method: (§2)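 GTPγ35S binding on P2 membranes of HEK-293S cells stably expressing human δ receptor (9.7 pmol/mg protein). Filtration after 1 h. Stimulated binding set with 3 µM SNC-80. %Emax from 3-parameter logistic fit.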
row,SMILES,Emax
1,CCN(CC)C(=O)c1ccc(C(c2ccc3cccnc3c2)N2CCNCC2)cc1 (stereo not drawn),100%

# Molecular target: Mu-type opioid receptor (Homo sapiens, UniProt P35372)
# Assay: Binding affinity against cloned human Opioid receptor mu 1 using [125I]FK33824 as radioligand
# Chain of Mu-type opioid receptor (P35372 whole entry): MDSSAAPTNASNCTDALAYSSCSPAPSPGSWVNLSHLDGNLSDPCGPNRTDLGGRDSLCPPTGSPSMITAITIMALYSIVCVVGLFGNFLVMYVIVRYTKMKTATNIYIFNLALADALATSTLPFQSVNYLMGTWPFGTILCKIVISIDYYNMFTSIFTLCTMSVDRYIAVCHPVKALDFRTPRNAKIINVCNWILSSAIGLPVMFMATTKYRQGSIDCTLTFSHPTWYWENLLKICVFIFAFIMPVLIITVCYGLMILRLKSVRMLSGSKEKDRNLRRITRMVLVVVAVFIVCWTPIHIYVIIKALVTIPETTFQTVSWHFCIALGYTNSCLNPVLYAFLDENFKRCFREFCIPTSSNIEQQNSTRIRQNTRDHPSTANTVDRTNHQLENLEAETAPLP
row,SMILES,IC50
1,CCN(CC)C(=O)c1ccc(C(c2ccccc2)N2CCN(CC3CC3)CC2)cc1 (stereo not drawn),2.4 µM
2,CCN(CC)C(=O)c1ccc(C(c2cccc(OC)c2)N2CC(C)NCC2(C)C)cc1 (stereo not drawn),0.284 µM
3,CCN(CC)C(=O)c1ccc(C(c2ccccc2)C2CCNCC2)cc1 (stereo not drawn),> 10 µM
4,CCN(CC)C(=O)c1ccc(C(c2ccccc2)N2CCN(C)CC2)cc1 (stereo not drawn),> 10 µM
5,CCN(CC)C(=O)c1ccc(C(C2CCCCC2)N2CCNCC2)cc1 (stereo not drawn),0.185 µM
6,CCN(CC)C(=O)c1ccc(C(c2cccc3cnccc23)N2CCNCC2)cc1 (stereo not drawn),1.48 µM
7,CCN(CC)C(=O)c1ccc(C(c2ccc3cc[nH]c3c2)N2CCNCC2)cc1 (stereo not drawn),2.22 µM
8,CCN(CC)C(=O)c1ccc(C(c2ccccc2)N(C)CCNC)cc1 (stereo not drawn),6.97 µM
9,CCN(CC)C(=O)c1ccc(C(c2ccc(Cl)cc2)N2CCNCC2)cc1 (stereo not drawn),5.33 µM
10,CCN(CC)C(=O)c1ccc(C(c2cccc(OC)c2)N2CCNCC2)cc1 (stereo not drawn),5.29 µM
11,CCCCN1CCN(C(c2ccccc2)c2ccc(C(=O)N(CC)CC)cc2)CC1 (stereo not drawn),0.486 µM
12,CCN(CC)C(=O)c1ccc(C(c2ccc3cccnc3c2)N2CCNCC2)cc1 (stereo not drawn),1.02 µM
13,CCN(CC)C(=O)c1ccc(C(c2ccc3ccccc3c2)N2CCNCC2)cc1 (stereo not drawn),2.68 µM
14,CCN(CC)C(=O)c1ccc(C(c2ccccc2)N2CCCNCC2)cc1 (stereo not drawn),2.29 µM
15,CCN(CC)C(=O)c1ccc(C(c2cccc(F)c2)N2CCNCC2)cc1 (stereo not drawn),5.65 µM
16,CCN(CC)C(=O)c1ccc(C(c2ccc(C)cc2)N2CCNCC2)cc1 (stereo not drawn),7.09 µM
17,C=CCN1C[C@H](C)N([C@H](c2ccc(C(=O)N(CC)CC)cc2)c2cccc(O)c2)C[C@H]1C,0.0021 µM
18,CCN(CC)C(=O)c1ccc(C(c2cccc3c2OC(C)(C)C3)N2CCNCC2)cc1 (stereo not drawn),0.785 µM
19,CCN(CC)C(=O)c1ccc(C(c2cccc3ccccc23)N2CCNCC2)cc1 (stereo not drawn),0.777 µM
20,CCN(CC)C(=O)c1ccc(C(c2cccc3cccnc23)N2CCNCC2)cc1 (stereo not drawn),0.632 µM

# Molecular target: T1, Delta-type opioid receptor (Homo sapiens, UniProt P41143)
# Assay: Binding affinity against human opioid receptor delta 1 using [125I]-[D-Ala2]-deltorphin II as radioligand
# T1 sequence (P41143 whole entry): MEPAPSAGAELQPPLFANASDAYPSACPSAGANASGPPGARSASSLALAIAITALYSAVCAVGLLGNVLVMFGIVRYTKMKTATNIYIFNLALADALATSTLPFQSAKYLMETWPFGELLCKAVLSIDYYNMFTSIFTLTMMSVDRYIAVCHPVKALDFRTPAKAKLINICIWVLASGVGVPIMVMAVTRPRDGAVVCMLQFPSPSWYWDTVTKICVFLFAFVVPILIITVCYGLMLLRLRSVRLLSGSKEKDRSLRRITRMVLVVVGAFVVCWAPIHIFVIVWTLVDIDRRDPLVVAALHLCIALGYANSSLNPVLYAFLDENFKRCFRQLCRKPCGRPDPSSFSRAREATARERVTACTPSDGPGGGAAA
row,SMILES,IC50
1,CCN(CC)C(=O)c1ccc(C(c2ccccc2)N2CCN(CC3CC3)CC2)cc1 (stereo not drawn),0.0353 µM
2,CCN(CC)C(=O)c1ccc(C(c2cccc(OC)c2)N2CC(C)NCC2(C)C)cc1 (stereo not drawn),0.0533 µM
3,CCN(CC)C(=O)c1ccc(C(c2ccccc2)N2CCN(C)CC2)cc1 (stereo not drawn),0.0404 µM
4,CCN(CC)C(=O)c1ccc(C(C2CCCCC2)N2CCNCC2)cc1 (stereo not drawn),0.0984 µM
5,CCN(CC)C(=O)c1ccc(C(c2cccc3cnccc23)N2CCNCC2)cc1 (stereo not drawn),0.00411 µM
6,CCN(CC)C(=O)c1ccc(C(c2ccc3cc[nH]c3c2)N2CCNCC2)cc1 (stereo not drawn),0.00681 µM
7,CCN(CC)C(=O)c1ccc(C(c2ccccc2)N(C)CCNC)cc1 (stereo not drawn),0.0916 µM
8,CCN(CC)C(=O)c1ccc(C(c2ccc(Cl)cc2)N2CCNCC2)cc1 (stereo not drawn),0.0193 µM
9,CCN(CC)C(=O)c1ccc(C(c2cccc(OC)c2)N2CCNCC2)cc1 (stereo not drawn),0.0248 µM
10,CCCCN1CCN(C(c2ccccc2)c2ccc(C(=O)N(CC)CC)cc2)CC1 (stereo not drawn),0.0286 µM
11,CCN(CC)C(=O)c1ccc(C(c2ccc3cccnc3c2)N2CCNCC2)cc1 (stereo not drawn),0.0011 µM
12,CCN(CC)C(=O)c1ccc(C(c2ccc3ccccc3c2)N2CCNCC2)cc1 (stereo not drawn),0.00763 µM
13,CCN(CC)C(=O)c1ccc(C(c2ccccc2)N2CCCNCC2)cc1 (stereo not drawn),0.0196 µM
14,CCN(CC)C(=O)c1ccc(C(c2cccc(F)c2)N2CCNCC2)cc1 (stereo not drawn),0.0045 µM
15,CCN(CC)C(=O)c1ccc(C(c2ccc(C)cc2)N2CCNCC2)cc1 (stereo not drawn),0.00842 µM
16,CCN(CC)C(=O)c1ccc(C(c2cccc3c2OC(C)(C)C3)N2CCNCC2)cc1 (stereo not drawn),0.00115 µM
17,CCN(CC)C(=O)c1ccc(C(c2cccc3ccccc23)N2CCNCC2)cc1 (stereo not drawn),0.00236 µM
18,CCN(CC)C(=O)c1ccc(C(c2cccc3cccnc23)N2CCNCC2)cc1 (stereo not drawn),0.00051 µM

# Tested on: not listed separately
# Assay: Metabolic stability at a concentration of 10 uM in rat liver microsomes after 1 hr incubation
# Assay type: ADME
# Summary of the method: as §1
row,SMILES,"remaining at 1 h, 10 µM"
1,CCN(CC)C(=O)c1ccc(C(c2ccccc2)N2CCNCC2)cc1 (stereo not drawn),60%
2,C=CCN1C[C@H](C)N([C@H](c2ccc(C(=O)N(CC)CC)cc2)c2cccc(O)c2)C[C@H]1C,4%
3,CCN(CC)C(=O)c1ccc(C(c2cccc3c2OC(C)(C)C3)N2CCNCC2)cc1 (stereo not drawn),43%
4,CCN(CC)C(=O)c1ccc(C(c2cccc3cccnc23)N2CCNCC2)cc1 (stereo not drawn),52%

# Molecular target: Kappa-type opioid receptor (Homo sapiens, UniProt P41145)
# Assay: Binding affinity against cloned human Opioid receptor kappa 1 using [125I]-D-Pro10-dynorphin A[1-11] as radioligand
# Chain of Kappa-type opioid receptor (P41145 whole entry): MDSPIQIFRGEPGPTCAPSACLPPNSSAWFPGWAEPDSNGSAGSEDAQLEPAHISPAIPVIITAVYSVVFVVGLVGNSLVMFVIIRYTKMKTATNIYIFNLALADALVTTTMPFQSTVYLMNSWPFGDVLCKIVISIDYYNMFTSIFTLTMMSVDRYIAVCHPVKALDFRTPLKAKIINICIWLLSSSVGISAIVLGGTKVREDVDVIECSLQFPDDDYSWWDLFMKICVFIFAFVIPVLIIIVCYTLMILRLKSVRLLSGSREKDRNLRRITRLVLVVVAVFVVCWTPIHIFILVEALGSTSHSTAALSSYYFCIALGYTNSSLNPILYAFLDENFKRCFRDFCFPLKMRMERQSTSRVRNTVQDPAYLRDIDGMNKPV
row,SMILES,IC50
1,CCN(CC)C(=O)c1ccc(C(c2ccccc2)N2CCN(CC3CC3)CC2)cc1 (stereo not drawn),> 5.6 µM
2,CCN(CC)C(=O)c1ccc(C(c2cccc(OC)c2)N2CC(C)NCC2(C)C)cc1 (stereo not drawn),> 10 µM
3,CCN(CC)C(=O)c1ccc(C(c2ccccc2)C2CCNCC2)cc1 (stereo not drawn),> 10 µM
4,CCN(CC)C(=O)c1ccc(C(c2ccccc2)N2CCN(C)CC2)cc1 (stereo not drawn),6.97 µM
5,CCN(CC)C(=O)c1ccc(C(C2CCCCC2)N2CCNCC2)cc1 (stereo not drawn),0.724 µM
6,CCN(CC)C(=O)c1ccc(C(c2cccc3cnccc23)N2CCNCC2)cc1 (stereo not drawn),> 10 µM
7,CCN(CC)C(=O)c1ccc(C(c2ccc3cc[nH]c3c2)N2CCNCC2)cc1 (stereo not drawn),3.97 µM
8,CCN(CC)C(=O)c1ccc(C(c2ccccc2)N(C)CCNC)cc1 (stereo not drawn),> 10 µM
9,CCN(CC)C(=O)c1ccc(C(c2ccc(Cl)cc2)N2CCNCC2)cc1 (stereo not drawn),> 10 µM
10,CCN(CC)C(=O)c1ccc(C(c2cccc(OC)c2)N2CCNCC2)cc1 (stereo not drawn),> 10 µM
11,CCCCN1CCN(C(c2ccccc2)c2ccc(C(=O)N(CC)CC)cc2)CC1 (stereo not drawn),> 10 µM
12,CCN(CC)C(=O)c1ccc(C(c2ccc3cccnc3c2)N2CCNCC2)cc1 (stereo not drawn),3.16 µM
13,CCN(CC)C(=O)c1ccc(C(c2ccc3ccccc3c2)N2CCNCC2)cc1 (stereo not drawn),> 10 µM
14,CCN(CC)C(=O)c1ccc(C(c2ccccc2)N2CCCNCC2)cc1 (stereo not drawn),4.53 µM
15,CCN(CC)C(=O)c1ccc(C(c2cccc(F)c2)N2CCNCC2)cc1 (stereo not drawn),> 10 µM
16,CCN(CC)C(=O)c1ccc(C(c2ccc(C)cc2)N2CCNCC2)cc1 (stereo not drawn),> 10 µM
17,C=CCN1C[C@H](C)N([C@H](c2ccc(C(=O)N(CC)CC)cc2)c2cccc(O)c2)C[C@H]1C,0.02 µM
18,CCN(CC)C(=O)c1ccc(C(c2cccc3c2OC(C)(C)C3)N2CCNCC2)cc1 (stereo not drawn),> 7.6 µM
19,CCN(CC)C(=O)c1ccc(C(c2cccc3ccccc23)N2CCNCC2)cc1 (stereo not drawn),4.91 µM
20,CCN(CC)C(=O)c1ccc(C(c2cccc3cccnc23)N2CCNCC2)cc1 (stereo not drawn),7.02 µM

# Tested on: not listed separately
# Assay: Maximal efficacy (Emax value)
# Assay type: functional
# Summary of the method: as §2
row,SMILES,Emax
1,CCN(CC)C(=O)c1ccc(C(c2cccc(OC)c2)N2CC(C)NCC2(C)C)cc1 (stereo not drawn),94%
2,CCN(CC)C(=O)c1ccc(C(c2ccccc2)C2CCNCC2)cc1 (stereo not drawn),97%
3,CCN(CC)C(=O)c1ccc(C(c2ccccc2)N2CCN(C)CC2)cc1 (stereo not drawn),58%
4,CCN(CC)C(=O)c1ccc(C(c2ccccc2)N2CCNCC2)cc1 (stereo not drawn),104%
5,CCN(CC)C(=O)c1ccc(C(c2cccc3cnccc23)N2CCNCC2)cc1 (stereo not drawn),106%
6,CCN(CC)C(=O)c1ccc(C(c2ccc3cc[nH]c3c2)N2CCNCC2)cc1 (stereo not drawn),105%
7,CCN(CC)C(=O)c1ccc(C(c2ccc(Cl)cc2)N2CCNCC2)cc1 (stereo not drawn),107%
8,CCN(CC)C(=O)c1ccc(C(c2cccc(OC)c2)N2CCNCC2)cc1 (stereo not drawn),109%
9,CCN(CC)C(=O)c1ccc(C(c2ccc3ccccc3c2)N2CCNCC2)cc1 (stereo not drawn),110%
10,CCN(CC)C(=O)c1ccc(C(c2ccccc2)N2CCCNCC2)cc1 (stereo not drawn),96%
11,CCN(CC)C(=O)c1ccc(C(c2cccc(F)c2)N2CCNCC2)cc1 (stereo not drawn),97%
12,CCN(CC)C(=O)c1ccc(C(c2ccc(C)cc2)N2CCNCC2)cc1 (stereo not drawn),84%
13,C=CCN1C[C@H](C)N([C@H](c2ccc(C(=O)N(CC)CC)cc2)c2cccc(O)c2)C[C@H]1C,98%
14,CCN(CC)C(=O)c1ccc(C(c2cccc3c2OC(C)(C)C3)N2CCNCC2)cc1 (stereo not drawn),101%
15,CCN(CC)C(=O)c1ccc(C(c2cccc3ccccc23)N2CCNCC2)cc1 (stereo not drawn),99%
16,CCN(CC)C(=O)c1ccc(C(c2cccc3cccnc23)N2CCNCC2)cc1 (stereo not drawn),104%

# Molecular target: T1, Delta-type opioid receptor
# Assay: Agonist potency was measured using GTP gamma-[35S] binding assay
row,SMILES,EC50
1,CCN(CC)C(=O)c1ccc(C(c2cccc(OC)c2)N2CC(C)NCC2(C)C)cc1 (stereo not drawn),0.273 µM
2,CCN(CC)C(=O)c1ccc(C(c2ccccc2)N2CCN(C)CC2)cc1 (stereo not drawn),0.211 µM
3,CCN(CC)C(=O)c1ccc(C(c2cccc3cnccc23)N2CCNCC2)cc1 (stereo not drawn),0.0546 µM
4,CCN(CC)C(=O)c1ccc(C(c2ccc3cc[nH]c3c2)N2CCNCC2)cc1 (stereo not drawn),0.0449 µM
5,CCN(CC)C(=O)c1ccc(C(c2ccc(Cl)cc2)N2CCNCC2)cc1 (stereo not drawn),0.113 µM
6,CCN(CC)C(=O)c1ccc(C(c2cccc(OC)c2)N2CCNCC2)cc1 (stereo not drawn),0.042 µM
7,CCN(CC)C(=O)c1ccc(C(c2ccc3cccnc3c2)N2CCNCC2)cc1 (stereo not drawn),0.00686 µM
8,CCN(CC)C(=O)c1ccc(C(c2ccc3ccccc3c2)N2CCNCC2)cc1 (stereo not drawn),0.05 µM
9,CCN(CC)C(=O)c1ccc(C(c2ccccc2)N2CCCNCC2)cc1 (stereo not drawn),0.303 µM
10,CCN(CC)C(=O)c1ccc(C(c2cccc(F)c2)N2CCNCC2)cc1 (stereo not drawn),0.0533 µM
11,CCN(CC)C(=O)c1ccc(C(c2ccc(C)cc2)N2CCNCC2)cc1 (stereo not drawn),0.0781 µM
12,C=CCN1C[C@H](C)N([C@H](c2ccc(C(=O)N(CC)CC)cc2)c2cccc(O)c2)C[C@H]1C,0.00012 µM
13,CCN(CC)C(=O)c1ccc(C(c2cccc3c2OC(C)(C)C3)N2CCNCC2)cc1 (stereo not drawn),0.0071 µM
14,CCN(CC)C(=O)c1ccc(C(c2cccc3ccccc23)N2CCNCC2)cc1 (stereo not drawn),0.018 µM
15,CCN(CC)C(=O)c1ccc(C(c2cccc3cccnc23)N2CCNCC2)cc1 (stereo not drawn),0.0036 µM
